Rows were chosen to be rich in hits. Some 2% of all compounds tested hit in one or more screens of this group.
T cell HTS: modulators of CD8 T cell-vesicle binding, primary screen, mouse 2C CD8+ T cells, flow cytometry. 2C CD8+ T cell-vesicle binding; active compounds read low. response (vesicle binding), % at 7 µM. 0.068% of 330,000 active;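 active means response, share of CD8 T cells binding vesicles, and their 90th percentile fluorescence all below set limits, cut at about 80% in these data, passing the limit was not always enough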;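 further: values below 100% mean blocked vesicle binding to the CD8+ T cells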
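Also added: QL9-peptide-loaded Drosophila micro-vesicles bearing Ld, ICAM-1 and B7-1; Test system: purified 2C TCR transgenic mouse naive CD8+ T cells; Measured by: cytometric PE anti-B7-1 and Alexa647 anti-CD8 signals after 1% paraformaldehyde fixation; Timing: binding step 1.5 h, 37 °C, antibody labelling 20 min, ice.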
NR2E3 ag-1: NR2E3 agonists in two-hybrid cells, primary screen, cell-based, luminescence, CHO-S, Gal4-NCOR/VP16-NR2E3; 0.35% of 360,000 active; AID 602229, 2012; inhibition of corepressor binding, % at 3.98 µM; luciferase;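 active means inhibition above the mean of all tested compounds plus 3 SD, cut at about 70% in these data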;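 further: higher means lower luciferase signal from less NR2E3 corepressor binding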
Target sequence (Q9Y5X4 whole entry, looked up, the tested form may be a part): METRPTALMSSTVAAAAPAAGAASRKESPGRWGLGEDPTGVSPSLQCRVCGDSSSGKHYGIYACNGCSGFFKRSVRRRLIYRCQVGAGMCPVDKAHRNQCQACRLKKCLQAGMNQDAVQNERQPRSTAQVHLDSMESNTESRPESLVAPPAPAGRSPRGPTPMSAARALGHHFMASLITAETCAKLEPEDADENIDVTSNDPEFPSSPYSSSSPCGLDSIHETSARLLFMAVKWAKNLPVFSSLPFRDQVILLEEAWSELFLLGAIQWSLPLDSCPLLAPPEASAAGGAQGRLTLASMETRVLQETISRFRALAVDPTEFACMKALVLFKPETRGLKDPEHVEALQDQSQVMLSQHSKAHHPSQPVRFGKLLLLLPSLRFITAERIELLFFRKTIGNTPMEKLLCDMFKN
GAA850 FXN act: FXN promoter activators, primary screen, cell-based, luciferase luminescence, HEK293 lucGAA850. HEK293 lucGAA850 FXN promoter luciferase reporter, 24 h; percent of 10 µM SAHA response. activation, % at 6 µM. 0.56% of 360,000 active;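 active means activation above the average of all compounds screened plus 3 SD, cutoff fixed separately per campaign, cut at about 7.5% in these data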
Myeloid diff MLP: induction of myeloid progenitor differentiation, primary screen, cell-based, flow cytometry, MLPCN library | 1% of 360,000 active | ER-HoxA9 myeloid progenitors, lysozyme-GFP differentiation | calls only at 10 µM | AID 624256, 2012;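 active means normalized GFP-positive differentiation at or above the plate's own cutoff, the solvent-only control mean plus 3 SD; inconclusive means no clear call, values can overlap the other calls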;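 further: cells exposed to compound for four days before flow analysis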
NR2E3 ag-2: inhibitors of NR2E3-RetCOR corepressor binding, primary screen, NR2E3 agonist project, biochemical, TR-FRET, GST-NR2E3, biotin-RetCOR. Photoreceptor-specific nuclear receptor (Homo sapiens), Q9Y5X4. 1536-well. 0.12% of 320,000 active. inhibition of corepressor binding, % at 4.78 µM;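 active means percent inhibition above the cutoff of mean plus 3 SD of all tested compounds, set per screening campaign, cut at about 20% in these data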
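Format: 1536-well format; test system: GST-NR2E3 and biotin-RetCOR proteins; read-out basis: percent inhibition of TR-FRET ratio; timing: 5 h incubation at 4 °C; detection: time-resolved FRET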
GAA30 counter: GAA30 FXN promoter activators, confirmation, counter-screen for GAA850 frataxin promoter activator project, cell-based, luminescence, HEK293, lucGAA30, triplicate. shares compounds with GAA850 FXN act. HEK293 lucGAA30 FXN promoter luciferase, 24 h; DMSO = 0%, 5 µM ipriflavone = 100%. activation, % at 6 µM. 66% of 1,900 active. AID 588350, 2011;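 active means mean activation above the mean of solvent-only control wells plus 3 SD, cut at about 22% in these data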;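 further: counterscreen of GAA850 promoter hits where activity marks nonselective or luminescence artifacts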
FXN GAA850 conf: FXN GAA850 promoter activators in reporter cells, confirmation, cell-based, luminescence, HEK293 lucGAA850, triplicate. activation, % at 6 µM. shares compounds with GAA850 FXN act. HEK293 lucGAA850 FXN promoter luciferase reporter, 24 h; 100% = activation by SAHA. 86% of 1,900 active;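 active means mean activation above a set limit taken from the primary screen, cut at about 8% in these data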
Hits are given with their value; n = inactive; u = inconclusive; x = no result given; ! = not active in a repeat.

SMILES | T cell HTS | NR2E3 ag-1 | GAA850 FXN act | Myeloid diff MLP | NR2E3 ag-2 | GAA30 counter | FXN GAA850 conf
CO[C@@H]1CN(C)C(=O)c2ccc(NS(=O)(=O)c3c(C)noc3C)cc2OC[C@@H](C)NC[C@@H]1C | x | x | x | n | x | x | x
COc1ccccc1NC(=O)N(C)C[C@H]1OCc2cnnn2CCCC(=O)N([C@H](C)CO)C[C@@H]1C | x | n | n | n | x | x | x
CCS(=O)(=O)N1Cc2ccccc2CC1C(=O)Nc1nccs1 (stereo not given) | n | n | 8.2 | n | n | 109 | 38
COCCNC(=S)N1CCC(c2nc(-c3ccc(N(C)C)cc3)no2)CC1 | n | n | n | n | n | x | x
Cn1nc(C(=O)NC2CCCCC2)c2c1-c1ccccc1SC2 | n | n | n | n | n | x | x
NNC(=O)CN1C(c2ccccc2Br)=Nc2ccc(Br)cc2C1c1ccccc1 (stereo not given) | n | n | 9.2 | n | n | n | 8.7
Cc1ccccc1CSc1nnc2ccc(-c3ccncc3)nn12 | n | n | 7.7 | n | n | 30 | 13
Cn1nccc1C(=O)Nc1sc2c(c1C#N)CCCC2 | n | n | n | n | n | x | x
Cc1cccc(C)c1NC(=O)C1(C)CN(S(C)(=O)=O)CC(=O)N1CCc1ccccc1F (stereo not given) | x | x | x | n | x | x | x
CCOC(=O)c1[nH]c(C)c(CC(C)C)c1C | n | n | 8.5 | n | n | 40 | 15
O=C(CNc1cccc2ccccc12)N/N=C/C(Br)=C/c1ccccc1 | n | n | 13 | x | n | n | n
CC(C)CC1C(=O)N(Cc2cn(CCC3OCCCO3)nn2)CCS(=O)(=O)N1Cc1ccc(-c2ccc(Cl)nc2)cc1 (stereo not given) | x | n | n | n | x | x | x
COc1ccc(C(=O)Nc2ncc3c(n2)CC(C)CC3=O)cc1 (stereo not given) | n | n | n | n | n | x | x
C[C@H](CO)N1C[C@H](C)[C@@H](CN(C)C(=O)NC2CCCC2)Oc2cc(Br)ccc2S1(=O)=O | x | n | n | n | x | x | x
Cc1cc(C)c(S(=O)(=O)NC2CCN(Cc3ccccc3)CC2)c(C)c1 | n | n | n | n | n | x | x
COc1cc(CNc2ccc(N3CCCCC3)cc2)ccc1OCC(=O)NC(C)(C)C | n | n | n | n | n | x | x
CC(C)OP(=O)(Nc1cccc2ccccc12)OC(C)C | n | n | 12 | n | n | 25 | 12
O=C(N/N=C/C(Br)=C/c1ccccc1)c1ccccc1F | n | n | 8.5 | u | n | 110 | 42
CCOC(=O)COc1ccc(S(=O)(=O)NCc2ccncc2)cc1 | n | n | n | n | n | x | x
CCOc1cc([N+](=O)[O-])c2nc(N)sc2c1 | n | n | 7.9 | n | n | 39 | 19
CCOC(=O)c1cnc(SCc2ccccc2)nc1N | n | n | 9.9 | n | n | 117 | 39
Nc1c2ccccc2nc2ccccc12 | n | n | 13! | u | n | n | 94
COc1ccc(C2N(c3ccc(Cl)cc3)C(=O)C3CCCN32)cc1 (stereo not given) | n | n | 13 | n | n | n | n
CCOc1ccccc1OCCn1ncc2ccc(OC)c(OC)c2c1=O | n | n | n | n | n | x | x
CCCS/C(N)=N/N=C/c1cc(C)ccc1O | n | n | 8.6 | n | n | 102 | 33
Clc1ccc(-c2cn3cc(Br)ccc3n2)cc1Cl | n | n | 8.2 | n | n | 71 | 22
Cc1cc(C)c(S(=O)(=O)N(C)CC(=O)N2CCCC2)c(C)c1 | x | n | n | n | x | x | x

Bioassay records from PubChem BioAssay.
